How the values were obtained:
[1] = Cytotoxicity against syrian hamster HIT-T15 cells assessed as decrease in cell viability at 40 uM by MTT assay; type: cell-based, Mesocricetus auratus
[2] = Induction of insulin secretion in syrian hamster HIT-T15 cells at 40 uM after 1 hr by HTRF assay relative to control; type: functional, Mesocricetus auratus
Method in brief: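 HIT-T15 hamster pancreatic islet cells were exposed to test compounds at 40 μM, with gliclazide at 100 μM as the positive control. Insulin secretion is expressed relative to untreated control cells. The procedure follows an earlier report. Each experiment was performed three times, and significance was taken at p < 0.01.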

Row | SMILES | Activity [1] | fold change (FC) [2]
1 | Cc1cc2c([nH]c3c([C@]4(C)CC[C@@]5(C(C)C)C[C@H]54)c(O)ccc32)c2c1OC(C)(C)C=C2 | Non-Toxic | 1.9 - 3.1
2 | COc1cc2c(cc1OC1(C(C)C)CC=C(C)CC1)[nH]c1c3c(c(C)cc12)OC(C)(C)C=C3 (centres undefined) | Non-Toxic | 1.9 - 3.1
3 | Cc1cc2c([nH]c3c([C@@]4(C)CC[C@@]5(C(C)C)C[C@H]54)c(O)ccc32)c2c1OC(C)(C)C=C2 | Non-Toxic | 1.9 - 3.1
4 | CC(C)=CCC[C@]1(C)C=Cc2c(c(C)cc3c2[nH]c2c([C@@H]4C=C(C)CC[C@H]4C(C)C)c(O)ccc23)O1 | Non-Toxic | 1.9 - 3.1
5 | CC(C)=CCC[C@]1(C)C=Cc2c(c(C)cc3c2[nH]c2c([C@@]4(C)CC[C@@]5(C(C)C)C[C@H]54)c(O)ccc23)O1 | Non-Toxic | 1.9 - 3.1
6 | CC1=C[C@@H](c2c(O)ccc3c2[nH]c2c4c(c(C)cc23)OC(C)(C)C=C4)[C@H](C(C)C)CC1 | Non-Toxic | 1.9 - 3.1
7 | CC1=CCC(Oc2ccc3c(c2)[nH]c2c4c(c(C)cc23)OC(C)(C)C=C4)(C(C)C)CC1 (centres undefined) | Non-Toxic | 1.9 - 3.1
8 | CC(C)=CCCC1(C)C=Cc2c(c(C)cc3c2[nH]c2cc(OC4(C(C)C)CC=C(C)CC4)ccc23)O1 (centres undefined) | Non-Toxic | 1.9 - 3.1
9 | COc1cc2c(cc1OC(C)(C)[C@@H]1CC=C(C)CC1)[nH]c1c3c(c(C)cc12)OC(C)(C)C=C3 | Non-Toxic | 1.9 - 3.1
10 | COc1cc2c([nH]c3c4c(c(C)cc32)OC(C)(C)C=C4)c([C@@]2(C)CC[C@@]3(C(C)C)C[C@H]32)c1O | Non-Toxic | 1.9 - 3.1
11 | COc1cc2c([nH]c3c4c(c(C)cc32)OC(C)(C)C=C4)c([C@]2(C)CC[C@@]3(C(C)C)C[C@H]32)c1O | Non-Toxic | 1.9 - 3.1
12 | COc1cc2c([nH]c3c4c(c(C)cc32)OC(C)(C)C=C4)c([C@@H]2C=C(C)CC[C@H]2C(C)C)c1O | Non-Toxic | 1.9 - 3.1

Source: ChEMBL document CHEMBL4266034, “LC-MS-Guided Isolation of Insulin-Secretion-Promoting Monoterpenoid Carbazole Alkaloids from Murraya microphylla” (J Nat Prod, 2018)
